Assay results: ChEMBL document CHEMBL1152572, “Synthesis and antimalarial activity of new chloroquine analogues carrying a multifunctional linear side chain” (Bioorg Med Chem, 2009)

Experiments:
Plasmodium falciparum [1] = experiment: Antiplasmodial activity against chloroquine-sensitive Plasmodium falciparum HB3 assessed as SYBR Green 1 fluorescence emission after 72 hrs; assay type: functional, organism-based; settings: HB3, 72 h
How it was run: (§1)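 Sorbitol-synchronized P. falciparum cultures (>95% ring stage) exposed to serial drug dilutions in complete medium at 0.5% parasitemia, 1% hematocrit final. Incubated 72 h, 37 °C. SYBR Green I then added, 1 h at 37 °C. Fluorescence read at 530 nm emission, 490 nm excitation. Each dilution run in triplicate; IC50 averaged from at least two separate assays.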

Plasmodium falciparum [2] = experiment: Antiplasmodial activity against chloroquine-resistant Plasmodium falciparum Dd2 assessed as SYBR Green 1 fluorescence emission after 72 hrs; assay type: functional, organism-based; settings: Dd2, 72 h; how it was run: as §1
[3] = Resistance index, ratio IC50 for chloroquine-resistant Plasmodium falciparum Dd2 to IC50 for chloroquine-sensitive Plasmodium falciparum HB3; assay type: functional

SMILES	IC50 (Plasmodium falciparum [1]) [µM]	IC50 (Plasmodium falciparum [2]) [µM]	Ratio IC50 [3]
CCN(CC)CCCN(CC)CCCOc1ccnc2cc(Cl)ccc12	0.0775	0.108	1.4
CCN(CC)CCCNCCOc1ccnc2cc(Cl)ccc12	0.0946	0.214	2.3
CCN(CC)CCCCN(CC)CCNc1ccnc2cc(Cl)ccc12	0.0051	0.0362	7.1
CCN(CC)CCCCC(=O)NCCNc1ccnc2cc(Cl)ccc12	0.228	1.19	5.2
CCN(CC)CCNCCNc1ccnc2cc(Cl)ccc12	0.0108	1.57	145
CCN(CC)CCCC(=O)NCCNc1ccnc2cc(Cl)ccc12	0.225	1.19	5.3
CCN(CC)CCC(=O)NCCCOc1ccnc2cc(Cl)ccc12	2.31	0.752	0.3
CCN(CC)CCCN(CC)CCOc1ccnc2cc(Cl)ccc12	0.321	0.409	1.3
CCN(CC)CCC(=O)NCCOc1ccnc2cc(Cl)ccc12	1.71	1.46	0.9
CCN(CC)CCCCCNCCNc1ccnc2cc(Cl)ccc12	0.0289	0.459	15.9
CCN(CC)CC(=O)NCCNc1ccnc2cc(Cl)ccc12	0.715	3.36	4.7
CCN(CC)CCN(CC)CCNc1ccnc2cc(Cl)ccc12	0.005	0.053	10.5
CCN(CC)CCCCCC(=O)NCCNc1ccnc2cc(Cl)ccc12	0.287	2.7	9.4
CCN(CC)CCCNCCCOc1ccnc2cc(Cl)ccc12	0.0197	0.24	12.2
CCN(CC)CCCCCCN(CC)CCNc1ccnc2cc(Cl)ccc12	0.005	0.0199	4
CCN(CC)CCCCCCNCCNc1ccnc2cc(Cl)ccc12	0.0689	0.231	3.4
CCN(CC)CCCCCN(CC)CCNc1ccnc2cc(Cl)ccc12	0.0089	0.0387	4.3
CCN(CC)CCCCNCCNc1ccnc2cc(Cl)ccc12	0.0307	1.27	41.5
CCN(CC)CCN(CCNc1ccnc2cc(Cl)ccc12)CCN(CC)CC	0.007	0.151	21.5
CCN(CC)CCC(=O)NCCNc1ccnc2cc(Cl)ccc12			24.1
